We go through eight molecules from ChEMBL document CHEMBL4020707, “Exploring the influence of indololactone structure on selectivity for binding to the C1 domains of PKCα, PKCε, and RasGRP” (Bioorg Med Chem, 2017).

In assay [1] the target is Protein kinase C alpha type (Homo sapiens, UniProt P17252). Description: Displacement of [20-3H]phorbol 12,13-dibutyrate from PKCalpha (unknown origin) in the presence of porcine brain phosphatidylserine by scintillation counting. The method, boiled down:
(§1)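 Competitive binding against bound [20-3H]PDBu with 100 μg/ml phosphatidylserine present. Each curve used six ligand concentrations, each measured in triplicate. IC50 was obtained by least-squares fit of a theoretical sigmoidal competition curve. Ki was calculated from IC50 after correcting for competition by [3H]PDBu. Values are mean ± SE of at least three independent experiments.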

The target in assay [2] is T1, Protein kinase C epsilon type (Homo sapiens, UniProt Q02156).
T1 sequence (Q02156 whole entry): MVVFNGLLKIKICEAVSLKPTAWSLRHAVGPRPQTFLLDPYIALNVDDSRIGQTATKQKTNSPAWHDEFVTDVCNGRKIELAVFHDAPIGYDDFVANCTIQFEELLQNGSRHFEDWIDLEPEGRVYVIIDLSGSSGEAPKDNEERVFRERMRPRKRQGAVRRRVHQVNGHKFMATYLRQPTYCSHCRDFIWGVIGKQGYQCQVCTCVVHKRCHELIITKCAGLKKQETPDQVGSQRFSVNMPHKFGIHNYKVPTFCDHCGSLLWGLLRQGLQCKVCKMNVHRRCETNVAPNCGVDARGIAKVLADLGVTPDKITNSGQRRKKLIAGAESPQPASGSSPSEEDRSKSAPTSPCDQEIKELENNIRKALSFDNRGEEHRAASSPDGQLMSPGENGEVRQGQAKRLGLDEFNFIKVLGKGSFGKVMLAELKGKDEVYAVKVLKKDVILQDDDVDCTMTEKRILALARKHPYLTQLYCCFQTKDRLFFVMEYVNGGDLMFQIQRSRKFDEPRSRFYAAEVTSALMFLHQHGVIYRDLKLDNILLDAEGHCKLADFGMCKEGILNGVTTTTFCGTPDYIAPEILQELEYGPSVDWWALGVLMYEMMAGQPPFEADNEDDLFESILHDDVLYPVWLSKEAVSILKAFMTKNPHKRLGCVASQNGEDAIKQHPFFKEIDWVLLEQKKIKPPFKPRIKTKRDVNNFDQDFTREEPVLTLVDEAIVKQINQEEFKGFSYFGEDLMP
The assay is described as follows: Displacement of [20-3H]phorbol 12,13-dibutyrate from PKCepsilon (unknown origin) in the presence of porcine brain phosphatidylserine by scintillation counting. The gist of the method:
as §1

The target in assay [3] is T2, RAS guanyl-releasing protein 1 (Homo sapiens, UniProt O95267).
T2 sequence (O95267 whole entry): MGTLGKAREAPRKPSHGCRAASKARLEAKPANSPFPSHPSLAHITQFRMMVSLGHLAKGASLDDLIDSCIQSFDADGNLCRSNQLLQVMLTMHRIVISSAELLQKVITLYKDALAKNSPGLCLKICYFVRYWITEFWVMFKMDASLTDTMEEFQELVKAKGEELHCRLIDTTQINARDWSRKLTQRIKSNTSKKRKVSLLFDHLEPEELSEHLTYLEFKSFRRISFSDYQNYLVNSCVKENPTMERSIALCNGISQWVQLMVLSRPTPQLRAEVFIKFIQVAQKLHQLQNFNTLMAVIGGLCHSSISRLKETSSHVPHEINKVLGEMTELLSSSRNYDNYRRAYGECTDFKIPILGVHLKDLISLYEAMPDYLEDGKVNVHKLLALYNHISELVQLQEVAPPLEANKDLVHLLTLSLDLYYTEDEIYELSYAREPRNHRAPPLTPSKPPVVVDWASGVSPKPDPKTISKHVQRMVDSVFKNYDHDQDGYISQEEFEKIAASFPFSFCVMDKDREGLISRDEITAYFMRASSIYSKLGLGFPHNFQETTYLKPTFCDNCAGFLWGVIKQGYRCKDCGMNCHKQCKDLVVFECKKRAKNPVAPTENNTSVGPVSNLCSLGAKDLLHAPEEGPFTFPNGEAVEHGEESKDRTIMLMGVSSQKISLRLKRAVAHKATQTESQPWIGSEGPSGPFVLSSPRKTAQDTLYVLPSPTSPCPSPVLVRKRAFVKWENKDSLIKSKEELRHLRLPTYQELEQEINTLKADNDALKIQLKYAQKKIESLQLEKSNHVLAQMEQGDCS
Description: Displacement of [20-3H]phorbol 12,13-dibutyrate from RasGRP1 (unknown origin) in the presence of porcine brain phosphatidylserine by scintillation counting. The gist of the method: as §1

The species entered for assay [4] is Homo sapiens. The assay is described as follows: Selectivity index, ratio of Ki for PKCalpha (unknown origin) to Ki for RasGRP1 (unknown origin).
The species entered for assay [5] is Homo sapiens. The assay is described as follows: Selectivity index, ratio of Ki for PKCepsilon (unknown origin) to Ki for RasGRP1 (unknown origin).
Assay [6] is filed under the species Homo sapiens. Description: Selectivity index, ratio of Ki for PKCalpha (unknown origin) to Ki for PKCepsilon (unknown origin).

As for `CC(C)CC(C/C=C1/CC(CO)(COC(=O)c2cn(C)c3ccccc23)OC1=O)CC(C)C` (stereo not drawn), the inhibition constant (Ki) worked out at 83.1 nM in assay [1], 55 nM in assay [2] and 22.6 nM in assay [3]. For the same molecule, the Ratio Ki in the assay filed under Homo sapiens [4] stood at 3.7; in the assay listed under Homo sapiens [5], 2.4; in the assay filed under Homo sapiens [6], 1.5.
With `Cc1ccc(C#Cc2ccc(C=C3CC(CO)(COC(=O)c4cn(C)c5ccccc45)OC3=O)cc2)cc1` (stereo not drawn), the Ki in assay [1] came to 116 nM; in assay [2], 131 nM; in assay [3], 22.6 nM. In addition, the Ratio Ki worked out at 5.1 in the assay listed under Homo sapiens [4], 5.8 in the assay filed under Homo sapiens [5] and 0.89 in the assay listed under Homo sapiens [6].
In the case of `CCCC(/C=C1\CC(CO)(COC(=O)c2cn(C)c3ccccc23)OC1=O)CCC` (stereo not drawn), the results for the inhibition constant Ki in assay [1], in assay [2] and in assay [3] were 504 nM, 295 nM and 133 nM, respectively. Further, the values for the Ratio Ki in the assay filed under Homo sapiens [4], in the assay filed under Homo sapiens [5] and in the assay filed under Homo sapiens [6] were 3.8, 2.2 and 1.7, respectively.
On to `CCCC(CCC)C(=O)OCC1(CO)C/C(=C\c2cn(C)c3ccccc23)C(=O)O1` (stereo not drawn), for which the inhibition constant (Ki) amounted to 12.9 nM in assay [1], 31 nM in assay [2] and 0.58 nM in assay [3]. The Ratio Ki was 22 in the assay listed under Homo sapiens [4], 53 in the assay listed under Homo sapiens [5] and 0.42 in the assay listed under Homo sapiens [6].
As to `CC(C)=C1CC(CO)(COC(=O)c2cn(C)c3ccccc23)OC1=O` (stereo not drawn), the Ki was 698 nM in assay [1], 301 nM in assay [2] and 666 nM in assay [3]. Further, the Ratio Ki in the assay filed under Homo sapiens [4] was found to be 1.08; in the assay listed under Homo sapiens [5] it was 0.45; in the assay listed under Homo sapiens [6], 2.3.
As for `Cc1ccc(C#Cc2ccc(/C=C3\CC(CO)(COC(=O)c4cn(C)c5ccccc45)OC3=O)cc2)cc1` (stereo not drawn), the inhibition constant (Ki) in assay [1] was found to be 257 nM; in assay [2], 119 nM; in assay [3] it was 40 nM. Also, the Ratio Ki in the assay listed under Homo sapiens [4] is 6.5; in the assay filed under Homo sapiens [5], 3; in the assay filed under Homo sapiens [6] it was 2.2.
Turning to `CC(C)CC(C/C=C1\CC(CO)(COC(=O)c2cn(C)c3ccccc23)OC1=O)CC(C)C` (stereo not drawn), the figures for the Ki in assay [1], in assay [2] and in assay [3] were 73 nM, 27.3 nM and 31.3 nM, respectively. The Ratio Ki in the assay listed under Homo sapiens [4] is 2.3; in the assay listed under Homo sapiens [5], 0.87; in the assay listed under Homo sapiens [6], 2.7.
In the case of `CCCCCCCCC/C=C1\CC(CO)(COC(=O)c2cn(C)c3ccccc23)OC1=O` (stereo not drawn), the Ki in assay [1] was found to be 106 nM; in assay [2], 59.6 nM; in assay [3] it was 63.3 nM. Besides, the Ratio Ki in the assay filed under Homo sapiens [4] worked out at 1.7; in the assay listed under Homo sapiens [5] it was 0.94; in the assay filed under Homo sapiens [6], 1.8.
